According to ChEMBL document CHEMBL1127441, “Design, synthesis, and neurochemical evaluation of 2-amino-5-(alkoxycarbonyl)-3,4,5,6-tetrahydropyridines and 2-amino-5-(alkoxycarbonyl)-1,4,5,6-tetrahydropyrimidines as M1 muscarinic receptor agonists” (J Med Chem, 1994):

Columns and labels:
Rattus norvegicus = species: Rattus norvegicus; assay: Stimulation of phosphoinositide (PI) metabolism in rat cortex at 100 uM; type: functional
How it was run: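 Rat cerebral cortex slices cross-chopped at 300 μm, preincubated in oxygenated Krebs-Henseleit buffer at 37 °C. Labeled 30 min with 0.3 mM [3H]inositol and 10 mM LiCl, then 45 min with agonist at 100 μM, or buffer for basal. Stopped with CHCl3/MeOH. Total [3H]inositol phosphates isolated on anion-exchange cartridges and counted. Given as % above basal; mean ± SEM, three independent experiments.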

[1] = target: Muscarinic acetylcholine receptor; assay: Affinity for muscarinic receptor in rat brain was measured by inhibition of [3H](R)-quinuclidinyl benzilate (QNB) binding; type: tissue-based
[2] = target: T1, Muscarinic acetylcholine receptor M1 (Rattus norvegicus, UniProt P08482); assay: (§1) Affinity for muscarinic receptor M1 in rat brain was measured by inhibition of [3H](R)-quinuclidinyl benzilate (QNB) binding; type: tissue-based
T1 sequence (P08482 whole entry): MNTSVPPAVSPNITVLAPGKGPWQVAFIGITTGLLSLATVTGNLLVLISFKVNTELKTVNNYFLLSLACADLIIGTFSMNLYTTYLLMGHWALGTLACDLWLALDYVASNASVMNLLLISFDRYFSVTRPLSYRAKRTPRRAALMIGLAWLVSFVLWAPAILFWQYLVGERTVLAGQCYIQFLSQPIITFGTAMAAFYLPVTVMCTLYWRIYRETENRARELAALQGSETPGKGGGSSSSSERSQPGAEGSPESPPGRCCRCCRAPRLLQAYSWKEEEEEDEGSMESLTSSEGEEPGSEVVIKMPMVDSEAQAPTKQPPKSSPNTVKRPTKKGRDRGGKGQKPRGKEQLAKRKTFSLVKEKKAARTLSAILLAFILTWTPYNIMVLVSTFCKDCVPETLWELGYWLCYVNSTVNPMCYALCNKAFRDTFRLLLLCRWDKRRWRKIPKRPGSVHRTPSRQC
How it was run: (§2)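 Competition against 50 pM [3H]-(R)-QNB in rat brain membrane suspension, about 10 pM receptors (4 mg/mL protein), 40 mM Na/K phosphate pH 7.4, varying compound concentrations. Incubation 2.0 h at room temperature, then glass fiber filtration and two cold buffer washes. Nonspecific binding with 1000-fold excess atropine. IC50 from Hill plots; mean ± SEM, three independent experiments in triplicate.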

[3] = target: Muscarinic acetylcholine receptor; assay: as §1; type: tissue-based; how it was run: as §2

| SMILES | IC50 [1] [µM] | IC50 [2] [µM] | IC50 [3] [µM] | PI metabolism (Rattus norvegicus) [%] |
| --- | --- | --- | --- | --- |
| CC(C)OC(=O)C1CN=C(N)NC1.Cl (stereo unspecified) | 29 | – | – | 23 |
| C#CCOC(=O)C1CN=C(N)NC1.Cl (stereo unspecified) | 31 | – | – | 150 |
| C[N+](C)(C)CCOC(N)=O.[Cl-] [CARBACHOL] | – | – | – | 470 |
| CCOC(=O)C1CN=CNC1.Cl (stereo unspecified) | – | – | – | 150 |
| COC(=O)C1CN=CNC1.Cl (stereo unspecified) | – | – | – | 110 |
| CCCOC(=O)C1CN=CNC1.Cl (stereo unspecified) | – | – | – | 7.1 |
| CCCOC(=O)C1CN=C(N)NC1.Cl (stereo unspecified) | 4.8 | – | – | 4.3 |
| CC(C)OC(=O)C1CN=CNC1.Cl (stereo unspecified) | – | – | – | 7.2 |
| COC(=O)C1CCN=C(N)N1.Cl (stereo unspecified) | – | – | 4300 | – |
| CCOC(=O)C1CN=C(N)NC1.Cl (stereo unspecified) | 8.2 | – | – | 28 |
| C#CCOC(=O)C1CN=CNC1.Cl (stereo unspecified) | – | – | – | 230 |
| COC(=O)C1CCCC(N)=N1.Cl (stereo unspecified) | – | 250 | – | 8.1 |
| COC(=O)C1CCCN=C1N.Cl (stereo unspecified) | – | 320 | – | -5.5 |

Second part, led by results:

| IC50 [1] [µM] | IC50 [2] [µM] | IC50 [3] [µM] | SMILES | PI metabolism (Rattus norvegicus) [%] |
| --- | --- | --- | --- | --- |
| 1.7 | – | – | CCCOC(=O)C1CCC(N)=NC1.Cl (stereo unspecified) | 51 |
| 2.3 | – | – | C#CCOC(=O)C1CCC(N)=NC1.Cl (stereo unspecified) | 120 |
| 10 | – | – | COC(=O)C1CCC(N)=NC1.Cl (stereo unspecified) | 260 |
| – | 120 | – | COC(=O)C1CCN=C(N)C1.Cl (stereo unspecified) | 9 |
| 4.3 | – | – | CCOC(=O)C1CCC(N)=NC1.Cl (stereo unspecified) | 31 |
| 22 | – | – | COC(=O)C1CN=C(N)NC1.Cl (stereo unspecified) | 81 |
